Legend:
Assay type in all cases: functional
Conditions in all cases: read-out: GI
HL-60(TB) = assay: Growth inhibition of human HL-60(TB) cells at 10 uM incubated for 48 hrs by sulforhodamine B assay relative to control
Method in brief: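 NCI-60 one-dose screen: same culture, 48 h drug exposure and SRB read-out. Reported as percent growth relative to no-drug control and to time-zero cell number; 0–100 means growth inhibition, below 0 means lethality.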

MOLT-4 = assay: Growth inhibition of human MOLT-4 cells at 10 uM incubated for 48 hrs by sulforhodamine B assay relative to control
Method in brief: (§1)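 NCI one-dose screen. Cells grown in RPMI 1640 with 5% FBS and 2 mM L-glutamine, plated and incubated 24 h at 37 °C, 5% CO2. DMSO-dissolved drug added, then 48 h further incubation. Adherent cells fixed with cold TCA, suspension cells fixed after settling. Stained with 0.4% SRB, absorbance read at 515 nm. Reported as percent growth relative to no-drug control and time-zero cell number.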

SR = assay: Growth inhibition of human SR cells at 10 uM incubated for 48 hrs by sulforhodamine B assay relative to control; method in brief: as §1
HOP-62 = assay: Growth inhibition of human HOP-62 cells at 10 uM incubated for 48 hrs by sulforhodamine B assay relative to control
Method in brief: (§2)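 NCI-60 single-dose screen. Cells were grown in RPMI 1640 with 5% FBS and 2 mM L-glutamine and plated 24 h before drug addition. Compound was added at one concentration in DMSO-derived medium and incubated for 48 h at 37 °C in 5% CO2. Read-out was SRB protein stain at 515 nm. Result is percent growth versus the no-drug control and the time-zero cell count; values below 0 indicate lethality.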

HOP-92 = assay: Growth inhibition of human HOP-92 cells at 10 uM incubated for 48 hrs by sulforhodamine B assay relative to control; method in brief: as §2
NCI-H23 = assay: Growth inhibition of human NCI-H23 cells at 10 uM incubated for 48 hrs by sulforhodamine B assay relative to control; method in brief: as §1
NCI-H322M = assay: Growth inhibition of human NCI-H322M cells at 10 uM incubated for 48 hrs by sulforhodamine B assay relative to control; method in brief: as §1
NCI-H460 = assay: Growth inhibition of human NCI-H460 cells at 10 uM incubated for 48 hrs by sulforhodamine B assay relative to control; method in brief: as §1
COLO 205 = assay: Growth inhibition of human COLO 205 cells at 10 uM incubated for 48 hrs by sulforhodamine B assay relative to control; method in brief: as §2
KM12 = assay: Growth inhibition of human KM12 cells at 10 uM incubated for 48 hrs by sulforhodamine B assay relative to control; method in brief: as §2
SW-620 = assay: Growth inhibition of human SW-620 cells at 10 uM incubated for 48 hrs by sulforhodamine B assay relative to control
Method in brief: (§3)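 NCI one-dose screen across a 59-line panel. Cells were grown in RPMI 1640 with 5% FBS and 2 mM L-glutamine, plated and pre-incubated 24 h, then exposed to drug for 48 h at 37 °C, 5% CO2. Adherent cells were fixed with cold TCA (10% final), stained with 0.4% SRB in 1% acetic acid and read at 515 nm. Result is percent growth relative to no-drug control and time-zero cell count.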

SF-295 = assay: Growth inhibition of human SF-295 cells at 10 uM incubated for 48 hrs by sulforhodamine B assay relative to control; method in brief: as §1
SNB-19 = assay: Growth inhibition of human SNB-19 cells at 10 uM incubated for 48 hrs by sulforhodamine B assay relative to control; method in brief: as §1
U-251 = assay: Growth inhibition of human U-251 cells at 10 uM incubated for 48 hrs by sulforhodamine B assay relative to control; method in brief: as §3
LOX IMVI = assay: Growth inhibition of human LOX IMVI cells at 10 uM incubated for 48 hrs by sulforhodamine B assay relative to control; method in brief: as §2
M14 = assay: Growth inhibition of human M14 cells at 10 uM incubated for 48 hrs by sulforhodamine B assay relative to control; method in brief: as §2
MDA-MB-435 = assay: Growth inhibition of human MDA-MB-435 cells at 10 uM incubated for 48 hrs by sulforhodamine B assay relative to control; method in brief: as §2
SK-MEL-2 = assay: Growth inhibition of human SK-MEL-2 cells at 10 uM incubated for 48 hrs by sulforhodamine B assay relative to control; method in brief: as §1
SK-MEL-28 = assay: Growth inhibition of human SK-MEL-28 cells at 10 uM incubated for 48 hrs by sulforhodamine B assay relative to control; method in brief: as §1
UACC-257 = assay: Growth inhibition of human UACC-257 cells at 10 uM incubated for 48 hrs by sulforhodamine B assay relative to control; method in brief: as §3
UACC-62 = assay: Growth inhibition of human UACC-62 cells at 10 uM incubated for 48 hrs by sulforhodamine B assay relative to control; method in brief: as §3
IGROV-1 = assay: Growth inhibition of human IGROV-1 cells at 10 uM incubated for 48 hrs by sulforhodamine B assay relative to control; method in brief: as §2
OVCAR-3 = assay: Growth inhibition of human OVCAR-3 cells at 10 uM incubated for 48 hrs by sulforhodamine B assay relative to control; method in brief: as §1
OVCAR-4 = assay: Growth inhibition of human OVCAR-4 cells at 10 uM incubated for 48 hrs by sulforhodamine B assay relative to control; method in brief: as §1
NCI/ADR-RES = assay: Growth inhibition of human NCI/ADR-RES cells at 10 uM incubated for 48 hrs by sulforhodamine B assay relative to control; method in brief: as §1
SK-OV-3 = assay: Growth inhibition of human SK-OV-3 cells at 10 uM incubated for 48 hrs by sulforhodamine B assay relative to control; method in brief: as §1
RXF 393 = assay: Growth inhibition of human RXF 393 cells at 10 uM incubated for 48 hrs by sulforhodamine B assay relative to control; method in brief: as §1
SN12C = assay: Growth inhibition of human SN12C cells at 10 uM incubated for 48 hrs by sulforhodamine B assay relative to control; method in brief: as §1
TK-10 = assay: Growth inhibition of human TK-10 cells at 10 uM incubated for 48 hrs by sulforhodamine B assay relative to control; method in brief: as §3
PC-3 = assay: Growth inhibition of human PC-3 cells at 10 uM incubated for 48 hrs by sulforhodamine B assay relative to control; method in brief: as §1
MCF7 = assay: Growth inhibition of human MCF7 cells at 10 uM incubated for 48 hrs by sulforhodamine B assay relative to control; method in brief: as §2
MDA-MB-231 = assay: Growth inhibition of human MDA-MB-231 cells at 10 uM incubated for 48 hrs by sulforhodamine B assay relative to control; method in brief: as §2
Hs-578T = assay: Growth inhibition of human HS-578T cells at 10 uM incubated for 48 hrs by sulforhodamine B assay relative to control; method in brief: as §2
BT-549 = assay: Growth inhibition of human BT-549 cells at 10 uM incubated for 48 hrs by sulforhodamine B assay relative to control; method in brief: as §2
T47D = assay: Growth inhibition of human T47D cells at 10 uM incubated for 48 hrs by sulforhodamine B assay relative to control; method in brief: as §3
MDA-MB-468 = assay: Growth inhibition of human MDA-MB-468 cells at 10 uM incubated for 48 hrs by sulforhodamine B assay relative to control; method in brief: as §2

Row | SMILES | inhibition of growth at 10 µM (HL-60(TB)) | inhibition of growth at 10 µM (MOLT-4) | inhibition of growth at 10 µM (SR) | inhibition of growth at 10 µM (HOP-62) | inhibition of growth at 10 µM (HOP-92) | inhibition of growth at 10 µM (NCI-H23) | inhibition of growth at 10 µM (NCI-H322M) | inhibition of growth at 10 µM (NCI-H460) | inhibition of growth at 10 µM (COLO 205) | inhibition of growth at 10 µM (KM12) | inhibition of growth at 10 µM (SW-620) | inhibition of growth at 10 µM (SF-295) | inhibition of growth at 10 µM (SNB-19) | inhibition of growth at 10 µM (U-251) | inhibition of growth at 10 µM (LOX IMVI) | inhibition of growth at 10 µM (M14) | inhibition of growth at 10 µM (MDA-MB-435) | inhibition of growth at 10 µM (SK-MEL-2) | inhibition of growth at 10 µM (SK-MEL-28) | inhibition of growth at 10 µM (UACC-257) | further results
1 | COc1cc2nc(-c3ccc(Cl)cc3)cc(OCCCN3CCCCC3)c2cc1OC | 62% | 62% | 62% | 62% | 62% | 62% | 62% | 62% | 62% | 62% | 62% | 62% | 62% | 62% | 62% | 62% | 62% | 62% | 62% | 62% | inhibition of growth at 10 µM (UACC-62): 62%; inhibition of growth at 10 µM (IGROV-1): 62%; inhibition of growth at 10 µM (OVCAR-3): 62%; inhibition of growth at 10 µM (OVCAR-4): 62%; inhibition of growth at 10 µM (NCI/ADR-RES): 62%; inhibition of growth at 10 µM (SK-OV-3): 62%; inhibition of growth at 10 µM (RXF 393): 62%; inhibition of growth at 10 µM (SN12C): 62%; inhibition of growth at 10 µM (TK-10): 62%; inhibition of growth at 10 µM (PC-3): 62%; inhibition of growth at 10 µM (MCF7): 62%; inhibition of growth at 10 µM (MDA-MB-231): 62%; inhibition of growth at 10 µM (Hs-578T): 62%; inhibition of growth at 10 µM (BT-549): 62%; inhibition of growth at 10 µM (T47D): 62%; inhibition of growth at 10 µM (MDA-MB-468): 62%
2 | COc1cc2nc(-c3ccc(Cl)cc3)cc(OCCCN3CCC(O)CC3)c2cc1OC | 62% | 62% | 62% | 62% | 62% | 62% | 62% | 62% | 62% | 62% | 62% | 62% | 62% | 62% | 62% | 62% | 62% | 62% | 62% | 62% | inhibition of growth at 10 µM (UACC-62): 62%; inhibition of growth at 10 µM (IGROV-1): 62%; inhibition of growth at 10 µM (OVCAR-3): 62%; inhibition of growth at 10 µM (OVCAR-4): 62%; inhibition of growth at 10 µM (NCI/ADR-RES): 62%; inhibition of growth at 10 µM (SK-OV-3): 62%; inhibition of growth at 10 µM (RXF 393): 62%; inhibition of growth at 10 µM (SN12C): 62%; inhibition of growth at 10 µM (TK-10): 62%; inhibition of growth at 10 µM (PC-3): 62%; inhibition of growth at 10 µM (MCF7): 62%; inhibition of growth at 10 µM (MDA-MB-231): 62%; inhibition of growth at 10 µM (Hs-578T): 62%; inhibition of growth at 10 µM (BT-549): 62%; inhibition of growth at 10 µM (T47D): 62%; inhibition of growth at 10 µM (MDA-MB-468): 62%
3 | COc1cc2nc(-c3ccc(C(F)(F)F)cc3)cc(OCCN3CCCCC3)c2cc1OC | 13% | 13% | 13% | 13% | 13% | 13% | 13% | 13% | 13% | 13% | 13% | 13% | 13% | 13% | 13% | 13% | 13% | 13% | 13% | 13% | inhibition of growth at 10 µM (UACC-62): 13%; inhibition of growth at 10 µM (IGROV-1): 13%; inhibition of growth at 10 µM (OVCAR-3): 13%; inhibition of growth at 10 µM (OVCAR-4): 13%; inhibition of growth at 10 µM (NCI/ADR-RES): 13%; inhibition of growth at 10 µM (SK-OV-3): 13%; inhibition of growth at 10 µM (RXF 393): 13%; inhibition of growth at 10 µM (SN12C): 13%; inhibition of growth at 10 µM (TK-10): 13%; inhibition of growth at 10 µM (PC-3): 13%; inhibition of growth at 10 µM (MCF7): 13%; inhibition of growth at 10 µM (MDA-MB-231): 13%; inhibition of growth at 10 µM (Hs-578T): 13%; inhibition of growth at 10 µM (BT-549): 13%; inhibition of growth at 10 µM (T47D): 13%; inhibition of growth at 10 µM (MDA-MB-468): 13%
4 | COc1cc2nc(-c3ccc(C(F)(F)F)cc3)cc(OCCN3CCCC3)c2cc1OC | 13% | 13% | 13% | 13% | 13% | 13% | 13% | 13% | 13% | 13% | 13% | 13% | 13% | 13% | 13% | 13% | 13% | 13% | 13% | 13% | inhibition of growth at 10 µM (UACC-62): 13%; inhibition of growth at 10 µM (IGROV-1): 13%; inhibition of growth at 10 µM (OVCAR-3): 13%; inhibition of growth at 10 µM (OVCAR-4): 13%; inhibition of growth at 10 µM (NCI/ADR-RES): 13%; inhibition of growth at 10 µM (SK-OV-3): 13%; inhibition of growth at 10 µM (RXF 393): 13%; inhibition of growth at 10 µM (SN12C): 13%; inhibition of growth at 10 µM (TK-10): 13%; inhibition of growth at 10 µM (PC-3): 13%; inhibition of growth at 10 µM (MCF7): 13%; inhibition of growth at 10 µM (MDA-MB-231): 13%; inhibition of growth at 10 µM (Hs-578T): 13%; inhibition of growth at 10 µM (BT-549): 13%; inhibition of growth at 10 µM (T47D): 13%; inhibition of growth at 10 µM (MDA-MB-468): 13%

Reference: ChEMBL document CHEMBL4732237, “Discovery of 4-alkoxy-2-aryl-6,7-dimethoxyquinolines as a new class of topoisomerase I inhibitors endowed with potent in vitro anticancer activity” (2021)
